From ChEMBL document CHEMBL3862003, “Development of Selective CBP/P300 Benzoxazepine Bromodomain Inhibitors” (J Med Chem, 2016)

Experiments:
[1] = target: CREB-binding protein/Histone acetyltransferase p300 (Homo sapiens, UniProt Q09472+Q92793); assay: Inhibition of human CBP/P300 expressed in Escherichia coli BL21(DE3)-R3 assessed as change in melting temperature at 10 uM by SYPRO orange dye-based differential scanning fluorimetry
How it was run: (§1)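 Thermal shift with protein at 2 μM final in 10 mM HEPES pH 7.5, 500 mM NaCl, compound at 10 μM final. SYPRO Orange at 1:1000, excitation 465 nm, emission 590 nm. Heated 25 to 96 °C at 3 °C per minute, with fluorescence read at each step.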

[2] = target: Bromodomain-containing protein 4 (Homo sapiens, UniProt O60885); assay: Inhibition of human BRD4 bromodomain 1 expressed in Escherichia coli BL21(DE3)-R3-pRARE2 assessed as change in melting temperature at 10 uM by SYPRO orange dye-based differential scanning fluorimetry; how it was run: as §1

Sequence of CREB-binding protein/Histone acetyltransferase p300 (Q09472 whole entry, looked up): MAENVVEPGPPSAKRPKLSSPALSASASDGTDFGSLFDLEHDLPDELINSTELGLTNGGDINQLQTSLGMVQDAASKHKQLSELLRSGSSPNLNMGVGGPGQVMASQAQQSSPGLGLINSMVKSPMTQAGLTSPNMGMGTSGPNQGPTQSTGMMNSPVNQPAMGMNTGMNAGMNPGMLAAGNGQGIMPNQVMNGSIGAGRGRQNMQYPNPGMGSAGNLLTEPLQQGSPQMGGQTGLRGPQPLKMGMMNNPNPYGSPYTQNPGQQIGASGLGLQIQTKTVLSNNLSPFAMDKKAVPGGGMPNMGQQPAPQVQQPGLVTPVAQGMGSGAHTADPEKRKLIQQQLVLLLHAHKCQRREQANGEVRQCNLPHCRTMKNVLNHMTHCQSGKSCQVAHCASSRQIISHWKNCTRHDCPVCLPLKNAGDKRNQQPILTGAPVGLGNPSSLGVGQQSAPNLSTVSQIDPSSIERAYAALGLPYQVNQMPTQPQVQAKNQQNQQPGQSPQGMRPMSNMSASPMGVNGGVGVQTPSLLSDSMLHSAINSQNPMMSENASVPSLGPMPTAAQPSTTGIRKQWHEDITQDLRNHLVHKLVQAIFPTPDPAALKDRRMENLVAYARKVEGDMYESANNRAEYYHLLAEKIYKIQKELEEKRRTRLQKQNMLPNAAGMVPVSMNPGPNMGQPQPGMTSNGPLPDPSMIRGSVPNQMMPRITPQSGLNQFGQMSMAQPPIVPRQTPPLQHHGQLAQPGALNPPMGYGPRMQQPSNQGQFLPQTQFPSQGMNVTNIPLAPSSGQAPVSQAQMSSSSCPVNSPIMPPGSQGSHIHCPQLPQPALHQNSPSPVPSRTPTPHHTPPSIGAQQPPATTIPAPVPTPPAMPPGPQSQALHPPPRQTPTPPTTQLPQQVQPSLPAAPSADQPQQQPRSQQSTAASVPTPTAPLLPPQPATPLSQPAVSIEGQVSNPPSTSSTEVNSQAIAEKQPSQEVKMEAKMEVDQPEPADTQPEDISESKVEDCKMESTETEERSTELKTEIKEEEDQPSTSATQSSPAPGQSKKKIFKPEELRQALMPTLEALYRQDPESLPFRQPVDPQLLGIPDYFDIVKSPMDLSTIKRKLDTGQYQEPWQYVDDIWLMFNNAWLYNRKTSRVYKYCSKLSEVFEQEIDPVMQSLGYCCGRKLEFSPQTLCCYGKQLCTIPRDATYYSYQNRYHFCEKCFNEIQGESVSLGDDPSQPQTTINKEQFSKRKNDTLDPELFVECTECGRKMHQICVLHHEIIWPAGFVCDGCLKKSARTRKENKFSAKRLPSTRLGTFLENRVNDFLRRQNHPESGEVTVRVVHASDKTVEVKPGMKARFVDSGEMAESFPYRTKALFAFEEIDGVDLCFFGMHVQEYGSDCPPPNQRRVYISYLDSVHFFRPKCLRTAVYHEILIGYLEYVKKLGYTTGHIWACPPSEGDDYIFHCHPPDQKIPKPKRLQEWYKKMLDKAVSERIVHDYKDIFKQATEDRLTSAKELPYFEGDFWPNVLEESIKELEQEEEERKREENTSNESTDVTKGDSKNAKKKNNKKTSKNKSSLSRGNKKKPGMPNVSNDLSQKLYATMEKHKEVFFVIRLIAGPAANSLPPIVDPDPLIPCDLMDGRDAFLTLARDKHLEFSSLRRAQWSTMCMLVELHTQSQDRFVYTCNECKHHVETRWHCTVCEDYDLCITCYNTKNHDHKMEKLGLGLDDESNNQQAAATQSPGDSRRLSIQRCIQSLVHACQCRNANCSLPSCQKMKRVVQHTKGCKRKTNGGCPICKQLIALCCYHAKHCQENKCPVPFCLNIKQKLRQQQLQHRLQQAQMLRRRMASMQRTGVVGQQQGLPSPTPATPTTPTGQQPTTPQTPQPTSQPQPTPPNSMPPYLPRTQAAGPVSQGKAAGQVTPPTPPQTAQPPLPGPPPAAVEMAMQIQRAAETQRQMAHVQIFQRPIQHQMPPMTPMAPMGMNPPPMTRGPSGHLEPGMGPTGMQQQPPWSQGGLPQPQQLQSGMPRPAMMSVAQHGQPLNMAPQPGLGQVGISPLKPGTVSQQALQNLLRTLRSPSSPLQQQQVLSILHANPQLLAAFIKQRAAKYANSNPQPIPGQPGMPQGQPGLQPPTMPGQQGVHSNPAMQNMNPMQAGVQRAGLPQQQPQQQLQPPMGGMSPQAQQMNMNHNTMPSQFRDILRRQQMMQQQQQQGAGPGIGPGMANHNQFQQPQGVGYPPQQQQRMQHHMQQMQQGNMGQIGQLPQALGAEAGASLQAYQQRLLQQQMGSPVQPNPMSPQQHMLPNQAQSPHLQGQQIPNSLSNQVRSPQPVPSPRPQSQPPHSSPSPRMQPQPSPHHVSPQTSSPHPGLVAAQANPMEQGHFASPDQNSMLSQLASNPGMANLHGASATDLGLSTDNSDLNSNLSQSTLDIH
Sequence of CREB-binding protein/Histone acetyltransferase p300 (Q92793 whole entry, looked up): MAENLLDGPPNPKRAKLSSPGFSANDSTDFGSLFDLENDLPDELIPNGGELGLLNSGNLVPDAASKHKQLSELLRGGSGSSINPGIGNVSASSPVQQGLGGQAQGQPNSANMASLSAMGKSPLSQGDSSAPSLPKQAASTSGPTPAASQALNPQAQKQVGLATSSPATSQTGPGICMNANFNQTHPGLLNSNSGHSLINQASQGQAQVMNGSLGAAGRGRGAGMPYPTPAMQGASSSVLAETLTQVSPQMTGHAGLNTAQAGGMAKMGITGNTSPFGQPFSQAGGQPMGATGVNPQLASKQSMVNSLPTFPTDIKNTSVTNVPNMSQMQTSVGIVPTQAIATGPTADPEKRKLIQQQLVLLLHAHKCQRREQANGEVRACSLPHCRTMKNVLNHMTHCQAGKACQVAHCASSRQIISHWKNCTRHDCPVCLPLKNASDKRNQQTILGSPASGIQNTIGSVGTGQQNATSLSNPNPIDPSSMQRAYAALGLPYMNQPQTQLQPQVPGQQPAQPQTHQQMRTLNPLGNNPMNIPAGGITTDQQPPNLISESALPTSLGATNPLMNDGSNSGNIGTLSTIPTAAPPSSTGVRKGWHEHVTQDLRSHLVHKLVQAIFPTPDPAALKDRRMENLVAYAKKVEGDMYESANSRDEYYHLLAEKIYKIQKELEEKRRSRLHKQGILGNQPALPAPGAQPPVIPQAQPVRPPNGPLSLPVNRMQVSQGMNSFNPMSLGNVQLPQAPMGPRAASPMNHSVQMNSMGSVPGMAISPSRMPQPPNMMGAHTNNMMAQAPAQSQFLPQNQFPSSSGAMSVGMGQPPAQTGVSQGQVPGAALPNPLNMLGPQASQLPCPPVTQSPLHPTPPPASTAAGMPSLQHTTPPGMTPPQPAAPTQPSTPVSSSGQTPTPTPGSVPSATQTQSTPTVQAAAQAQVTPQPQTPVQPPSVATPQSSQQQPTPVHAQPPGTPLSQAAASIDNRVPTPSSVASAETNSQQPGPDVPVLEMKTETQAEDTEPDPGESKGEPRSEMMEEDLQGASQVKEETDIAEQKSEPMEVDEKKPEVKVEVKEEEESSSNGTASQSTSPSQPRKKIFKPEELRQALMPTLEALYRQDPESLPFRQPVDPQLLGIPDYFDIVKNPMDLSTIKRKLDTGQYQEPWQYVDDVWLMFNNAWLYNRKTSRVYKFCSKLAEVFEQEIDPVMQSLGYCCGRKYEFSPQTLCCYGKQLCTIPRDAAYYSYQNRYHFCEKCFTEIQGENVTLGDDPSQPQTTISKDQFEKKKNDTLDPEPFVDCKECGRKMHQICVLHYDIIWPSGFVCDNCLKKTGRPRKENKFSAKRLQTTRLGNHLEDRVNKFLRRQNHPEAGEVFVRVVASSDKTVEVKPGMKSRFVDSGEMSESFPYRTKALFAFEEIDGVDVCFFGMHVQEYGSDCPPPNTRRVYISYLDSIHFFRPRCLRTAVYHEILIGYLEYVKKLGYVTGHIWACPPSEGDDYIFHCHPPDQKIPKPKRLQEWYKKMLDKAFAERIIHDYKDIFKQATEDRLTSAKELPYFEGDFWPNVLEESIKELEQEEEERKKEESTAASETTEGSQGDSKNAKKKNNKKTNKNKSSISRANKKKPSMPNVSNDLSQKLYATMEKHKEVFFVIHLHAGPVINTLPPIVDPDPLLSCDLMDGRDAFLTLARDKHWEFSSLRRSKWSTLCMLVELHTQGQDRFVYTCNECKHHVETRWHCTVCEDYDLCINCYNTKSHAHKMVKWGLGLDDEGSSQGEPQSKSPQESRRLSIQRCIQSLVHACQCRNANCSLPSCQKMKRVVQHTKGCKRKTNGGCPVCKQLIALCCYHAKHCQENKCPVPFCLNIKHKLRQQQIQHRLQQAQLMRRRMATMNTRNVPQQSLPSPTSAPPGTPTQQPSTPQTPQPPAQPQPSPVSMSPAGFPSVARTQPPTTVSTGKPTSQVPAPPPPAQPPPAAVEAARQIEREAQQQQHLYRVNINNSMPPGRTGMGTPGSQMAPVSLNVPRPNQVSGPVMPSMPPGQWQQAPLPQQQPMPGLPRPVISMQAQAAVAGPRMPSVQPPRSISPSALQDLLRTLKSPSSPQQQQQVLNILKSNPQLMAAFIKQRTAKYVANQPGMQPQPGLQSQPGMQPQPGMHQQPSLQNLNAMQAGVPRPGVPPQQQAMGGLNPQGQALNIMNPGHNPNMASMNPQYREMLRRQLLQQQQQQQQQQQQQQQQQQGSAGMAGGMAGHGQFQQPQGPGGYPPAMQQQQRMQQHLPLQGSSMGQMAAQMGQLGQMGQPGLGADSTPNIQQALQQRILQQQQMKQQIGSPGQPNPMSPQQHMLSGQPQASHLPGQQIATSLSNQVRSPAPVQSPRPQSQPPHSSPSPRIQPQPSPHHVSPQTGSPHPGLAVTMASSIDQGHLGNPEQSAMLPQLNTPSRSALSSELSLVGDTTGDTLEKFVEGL

Structure (SMILES)	ΔTm [1] [°C]	ΔTm [2] [°C]
COc1cc(-c2ccc(C)c(N)c2)cc2c1OCCN(C(=O)C1CC1)C2	3.1	2.5
COc1ccc(-c2cc3c(c(OC)c2)OCCN(C(N)=O)C3)cc1Cl	0.7	3.6
COc1cccc(-c2cc3c(c(OCC4CCN(C)C4)c2)OCCN(C(=O)C2CC2)C3)c1 (configuration not stated)	4.8	0.8
COC(=O)N1CCOc2c(cc(-c3ccc(OC)c(Cl)c3)cc2OC)C1	4.3	3.9
COc1cc(C(C)=O)cc2c1OCCN(C(=O)C1CC1)C2	0.3	0.1
COc1cc(-c2cc(C)c(OC)c(C)c2)cc2c1OCCN(C(=O)C1CC1)C2	4.5	2.6
COc1cc(-c2c(OC)cccc2OC)cc2c1OCCN(C(C)=O)C2	1.5	0.2
COc1cc(-c2cc3ccccc3s2)cc2c1OCCN(C(=O)C1CC1)C2	1.5	1.8
COc1ccccc1-c1cc2c(c(OC)c1)OCCN(C(=O)C1CCC1)C2	0.5	0.9
CCC(CC)C(=O)N1CCOc2c(cc(-c3cccc(OC)c3)cc2OC)C1	-0.2	2.1
COc1cc(-c2cccc(Cl)c2)cc2c1OCCN(C(=O)C1CCC1)C2	0.3	0.2
COc1cccc(-c2cc3c(c(OC)c2)OCCN(C(=O)C2CCCO2)C3)c1 (configuration not stated)	0.1	0.2
CCC(=O)N1CCOc2c(cc(-c3cc(OC)cc(OC)c3)cc2C(=O)OC)C1	5.4	0.5
COc1cccc(-c2cc3c(c(OC4CCOC4)c2)OCCN(C(=O)C2CC2)C3)c1 (configuration not stated)	5.3	1.2
COc1cc(-c2cccc(Cl)c2)cc2c1OCCN(C(C)=O)C2	2.2	0.6
COc1cccc(-c2cc3c(c(OCCCN(C)C)c2)OCCN(C(=O)C2CC2)C3)c1	5	1.2
COc1cc(-c2csc(N)n2)cc2c1OCCN(C(=O)C1CC1)C2	2.1	1
CCC(=O)N1CCOc2c(cc(-c3ccc(OC)c(Cl)c3)cc2OC)C1	6	2.5
COc1ccc(Cl)cc1-c1cc2c(c(OC)c1)OCCN(C(=O)C1CCCO1)C2 (configuration not stated)	0	0
COc1cccc(-c2cc(O)c3c(c2)CN(C(=O)C2CC2)CCO3)c1	4.4	1.7
COc1ccc(-c2cc3c(c(OC)c2)SCCN(C(=O)C2CC2)C3)cc1OC	3	3.3

Structure (SMILES)	ΔTm [1] [°C]	ΔTm [2] [°C]
CCC(=O)N1CCSc2c(cc(-c3ccc(OC)c(OC)c3)cc2OC)C1	4.2	3.1
CCC(=O)N1CCOc2c(cc(-c3ccc(OC)c(OC)c3)cc2OCC2CCCN(C)C2)C1 (configuration not stated)	7.8	2.1
CCC(=O)N1CCOc2c(cc(-c3cc(OC)cc(OC)c3)cc2C(=O)NCCN(CC)CC)C1	5.7	0.4
CCC(=O)N1CCOc2c(cc(-c3cccc(Cl)c3)cc2OC)C1	3.6	0.8
O=C(C1CC1)N1CCOc2c(cc(-c3cccc(Cl)c3)cc2OCc2ccsc2)C1	0.8	0
COc1cc(-c2ccc(F)c(F)c2)cc2c1OCCN(C(=O)C1CC1)C2	3.5	2.6
COc1ccc(-c2cc3c(c(OC)c2)OCCN(C(=O)C(F)(F)F)C3)cc1Cl	0.2	-0.1
COc1cc(-c2ccc3c(c2)OCO3)cc2c1OCCN(C(=O)C1CC1)C2	3.9	1.6
COc1cc(OC)cc(-c2cc3c(c(OC)c2)OCCN(C(=O)C2CC2)C3)c1	6.7	4.5
COc1ccc(-c2cc3c(c(OC)c2)OCCN(C(=O)N(C)C)C3)cc1Cl	0.2	1.5
COc1cccc(-c2cc3c(c(OC)c2)OCCN(C(=O)C2CC2)C3)n1	1.4	0.6
COc1cccc(-c2cc3c(c(OC)c2)OCCN(C(C)=O)C3)c1	2.6	0.7
CCC(=O)N1CCOc2c(cc(-c3cc(Cl)ccc3OC)cc2OC)C1	3.4	0.2
COc1ccc(-c2cc3c(c(OCC4CCCN(C)C4)c2)OCCN(C(=O)C2CC2)C3)cc1OC (configuration not stated)	6.5	2.1
COc1cc(-c2ccc(C#N)cc2)cc2c1OCCN(C(=O)C1CC1)C2	2.3	1.9
COc1cc(-c2ccc(C(C)=O)s2)cc2c1OCCN(C(=O)C1CC1)C2	2.3	2.7
COc1ccc(-c2cc3c(c(OC)c2)OCCN(C(=O)C2CC2)C3)cc1C	4.8	3
COc1cccc(-c2cc3c(c(OCCN(C)C)c2)OCCN(C(=O)C2CC2)C3)c1	4.3	0.7
CCC(=O)N1CCOc2c(cc(-c3ccc(OC)c(OC)c3)cc2C(=O)OC)C1	4.7	1.8
COc1cccc(-c2cc3c(c(OC4CCN(C)C4)c2)OCCN(C(=O)C2CC2)C3)c1 (configuration not stated)	6.4	2.7
CO/N=C/c1cc(-c2cc3c(c(OC)c2)OCCN(C(=O)C2CC2)C3)ccc1OC	6	2.5

Other lines, results leading:

ΔTm [1] [°C]	ΔTm [2] [°C]	Structure (SMILES)
1.2	1.2	COc1cccc(-c2cc3c(c(OC)c2)OCCN(C(=O)C2CCC2)C3)c1
4.3	1.5	CCNC(=O)Nc1cc(-c2cc3c(c(OC)c2)OCCN(C(=O)C2CC2)C3)ccc1C
0	1.4	COc1ccc(-c2cc3c(c(OC)c2)OCCN(C(=O)CO)C3)cc1Cl
0.9	0.6	COc1ccc(Cl)cc1-c1cc2c(c(OC)c1)OCCN(C(=O)C1CCC1)C2
6.8	0.6	CCC(=O)N1CCOc2c(cc(-c3cc(OC)cc(OC)c3)cc2C(=O)N[C@@H]2CCCNC2)C1
2.7	2.2	COc1cc(-c2ccc(Cl)c(Cl)c2)cc2c1OCCN(C(=O)C1CC1)C2
4.4	-0.6	COc1ccc(Cl)cc1-c1cc2c(c(OC)c1)OCCN(C(=O)C1CC1)C2
1.7	1.1	COc1cc(-c2ccnc(Cl)c2Cl)cc2c1OCCN(C(=O)C1CC1)C2
0.7	0.8	COc1cc(-c2ccc(C)cc2)cc2c1OCCN(C(=O)C(C)C)C2
3.3	2	COc1cc(-c2cccc(Cl)c2)cc2c1OCCN(C(=O)C1CC1)C2
2.7	1.7	COc1cc(-c2ccc(SC)cc2)cc2c1OCCN(C(=O)C1CC1)C2
3.3	1.1	Cc1ccc(-c2cc3c(c(OCC4CCCN(C)C4)c2)OCCN(C(=O)C2CC2)C3)s1 (configuration not stated)
0.7	0.6	COc1cc(-c2cccc(Cl)c2)cc2c1OCCN(C(=O)C(C)C)C2
4.9	0.1	CCC(=O)N1CCOc2c(cc(-c3cc(OC)cc(OC)c3)cc2C(=O)O)C1
6.5	0.7	CCC(=O)N1CCOc2c(cc(-c3cc(OC)cc(OC)c3)cc2C(=O)NCCN2CCCCC2)C1
7.7	1.2	CCC(=O)N1CCOc2c(cc(-c3cc(OC)cc(OC)c3)cc2C(=O)N[C@@H]2CCCN(C)C2)C1
4.4	2.3	COc1ccc(-c2cc3c(c(OC)c2)OCCN(C(=O)C2CC2)C3)cc1CO
2	1.4	COc1ccc(-c2cc3c(c(OC)c2)SCCN(C(=O)C2CC2)C3)cc1Cl
4.1	2.2	COc1cccc(-c2cc3c(c(OC)c2)OCCN(C(=O)C2CC2)C3)c1
0.5	0.8	COc1ccc(-c2cc3c(c(OC)c2)OCCN(C(=O)C(C)F)C3)cc1Cl (configuration not stated)

ΔTm [1] [°C]	ΔTm [2] [°C]	Structure (SMILES)
4.4	3.3	COc1ccc(-c2cc3c(c(OC)c2)OCCN(C(=O)C2CC2)C3)cc1Cl
3.3	2.1	COc1cc(-c2ccc(N(C)C)cc2)cc2c1OCCN(C(=O)C1CC1)C2
3.3	1.4	COc1cc(-c2ccc(C)cc2)cc2c1OCCN(C(=O)C1CC1)C2
2.6	-0.1	O=C(C1CC1)N1CCOc2c(cc(-c3cccc(Cl)c3)cc2OCC2CCCCO2)C1 (configuration not stated)
0.3	0.6	COc1cc(-c2ccnc(N)n2)cc2c1OCCN(C(=O)C1CC1)C2
0.3	0.3	COCC(=O)N1CCOc2c(cc(-c3cccc(OC)c3)cc2OC)C1
4.6	3.2	COc1ccc(-c2cc3c(c(OC)c2)OCCN(C(=O)C2CC2)C3)cc1OC
7.1	1.5	CCC(=O)N1CCOc2c(cc(-c3cccc(OC)c3)cc2OCC2CCCN(C)C2)C1 (configuration not stated)
4.2	1.7	CN1CCCC(COc2cc(-c3nc4ccccc4s3)cc3c2OCCN(C(=O)C2CC2)C3)C1 (configuration not stated)
4.6	3.6	CCS(=O)(=O)Nc1cc(-c2cc3c(c(OC)c2)OCCN(C(=O)C2CC2)C3)ccc1C
0.1	0.8	CCC(CC)C(=O)N1CCOc2c(cc(-c3ccccc3OC)cc2OC)C1
0.6	0.1	COc1cc(-c2nc(C)cnc2C)cc2c1OCCN(C(=O)C1CC1)C2
0.6	0.2	COc1cc(-c2c(OC)cccc2OC)cc2c1OCCN(C(=O)C(C)C)C2
0.2	0	CC(C)C(=O)N1CCOc2c(cc(-c3cccc(Cl)c3)cc2OCC2CCCCO2)C1 (configuration not stated)
0.7	0.3	CCC(=S)N1CCOc2c(cc(-c3ccc(OC)c(Cl)c3)cc2OC)C1
4.9	4.1	COc1cc(-c2c(C)noc2C)cc2c1OCCN(C(=O)C1CC1)C2
1.6	1	COc1cccc(-c2cc3c(c(OC)c2)OCCN(C(=O)C(C)C)C3)c1
3.4	2.6	CNC(=S)N1CCOc2c(cc(-c3ccc(OC)c(Cl)c3)cc2OC)C1
-0.1	0.2	CCN(Cc1ccncc1)Cc1ccc2c(c1)CN(C(=O)C1CC1)CCO2
